Calls of active or inactive are those of the source. The calls are words filed in the database; no cut-off is given here.

One compound from ChEMBL document CHEMBL5390295, “Isolinderalactone Ameliorates the Pathology of Alzheimer's Disease by Inhibiting the JNK Signaling Pathway” (2023) can be followed below.

Test [1] has as its system PC-12. As to the kind of experiment: Neuroprotective activity against Abeta1-42 induced rat PC12 cells assessed as […] at 1.25 to 10 uM preincubated for 3 hrs followed by Abeta1-42 induction and measured after 24 hrs by MTT assay. Particulars: dose 1.25-10 µM, time 27.0 hrs. Type of test: functional, cell-based. The method in brief:
(§1)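 PC12 cells were seeded at 5×10^3/well and pretreated 3 h with test compound (range or 10 μM), with or without SP600125 1.25 μM for 0.5 h beforehand. Cells were then exposed to 10 μM Aβ1–42 oligomers for 24 h. MTT 0.5 mg/mL was added for 3–4 h, formazan dissolved in DMSO, and absorbance read at 570 nm. Viability is given as % of control.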
In general terms: Tetrazolium assays rely on reduction of a dye to a coloured formazan, in cell work by metabolically active cells.

For test [2], the system named is PC-12. The experiment in a line: Neuroprotective activity against Abeta1-42 induced rat PC12 cells assessed as reduction in LDH release at 10 uM preincubated for 3 hrs followed by Abeta1-42 induction and measured after 24 hrs by LDH release assay. Format: functional, cell-based. Particulars: time 27.0 hrs. Put shortly: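 PC12 cells were pretreated 3 h with 10 μM, then incubated 24 h with or without 10 μM Aβ1–42. LDH released into the supernatant was measured.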
(LDH leaks from cells whose membrane has failed.)

In test [3] the test system is PC-12. The experiment in a line: Induction of apoptosis in Abeta1-42 induced rat PC12 cells assessed as viable cell at 10 uM preincubated for 3 hrs followed by Abeta1-42 induction and measured after 24 hrs by Annexin V-FITC/PI staining based flow cytometry analysis (reference value: 97.8%). Type of test: functional. Particulars: time 27 hrs. (In general: Flow cytometry measures light scatter and fluorescence of single cells or particles in a stream.)

Test [4] relates to PC-12. As to the kind of experiment: Induction of apoptosis in Abeta1-42 induced rat PC12 cells assessed as early apoptosis at 10 uM preincubated for 3 hrs followed by Abeta1-42 induction and measured after 24 hrs by Annexin V-FITC/PI staining based flow cytometry analysis (reference value: 1.5%). Format: functional. Particulars: time 27 hrs.
Test [5] deals with PC-12. The experiment in a line: Induction of apoptosis in Abeta1-42 induced rat PC12 cells assessed as necrosis at 10 uM preincubated for 3 hrs followed by Abeta1-42 induction and measured after 24 hrs by Annexin V-FITC/PI staining based flow cytometry analysis (reference value: 0.0%). Format: functional. Particulars: time 27 hrs.
In test [6] the test system is PC-12. As to the kind of experiment: Neuroprotective activity in Abeta1-42 induced rat PC12 cells assessed as decrease in cleaved caspase-3 level at 10 uM preincubated for 3 hrs followed by Abeta1-42 induction and measured after 24 hrs. Format: functional, cell-based. Particulars: time 27.0 hrs. Put shortly: (§2)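 Aβ1–42 challenge in PC12 cells was 10 μM for 24 h after 3 h pretreatment at 10 μM. SP600125 (1.25 μM) was added 0.5 h before pretreatment where used. Cells were lysed in RIPA and protein measured by BCA. Blotting used PVDF transfer, 5% BSA/TBST block for 2 h, primaries 1:1000 overnight at 4 °C, and HRP secondary for 2 h. Bcl-2/Bax ratio and band intensities were quantified.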

In test [7] the test system is PC-12. The experiment in a line: Neuroprotective activity against in Abeta1-42 induced rat PC12 cells assessed as effect on P38MAPK protein level at 10 uM preincubated for 3 hrs followed by Abeta1-42 induction and measured after 24 hrs by Western blot analysis. Type of test: functional, cell-based. Particulars: time 27.0 hrs. Put shortly: as §2
Test [8] concerns Mus musculus. As to the kind of experiment: Anti-alzheimer activity against APP/PS1 dE9 double transgenic mouse model assessed as improvement in exploratory behavior at 1 to 10 mg/kg, ip administered once daily for 30 consecutive days measured on day 1 by novel object recognition test. Particulars: dose 1-10 mg/kg, time 31.0 day. Format: functional, organism-based. Put shortly: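 Same mouse cohort and ip PBS dosing schedule (1 or 10 mg/kg; donepezil 5 mg/kg). Novel object recognition: two objects, 5 min session, with exploration frequency and duration scored within 2–3 cm of objects. After 24 h one object was replaced by a novel object and a second 5 min session was recorded.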

Test [9] deals with Mus musculus. The experiment in a line: Anti-alzheimer activity against APP/PS1 dE9 double transgenic mouse model assessed as decrease in escape latency at 10 mg/kg, ip administered once daily for 30 consecutive day measured on day 5 by morris water maze test. Format: functional, organism-based. Particulars: time 35.0 day. The method in brief: (§3)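 Female APP/PS1 mice, 10 months old, about 30 g, 10 per group. Dosing was intraperitoneal in 1× PBS, once daily for one month (1 or 10 mg/kg test; 5 mg/kg donepezil). WT and untreated APP/PS1 controls got PBS. Morris water maze: training days 1–4, averaged escape latency. Day-5 probe trial ran 60 s with the platform removed, recording platform crossings and time per quadrant. Mean ± SEM.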

Test [10] has as its system Mus musculus. As to the kind of experiment: Anti-alzheimer activity against APP/PS1 dE9 double transgenic mouse model assessed as increase in platform crossings at 10 mg/kg, ip administered once daily for 30 consecutive days […] by morris water maze test. Type of test: functional, organism-based. The method in brief: as §3
Test [11] concerns Mus musculus. As to the kind of experiment: Anti-alzheimer activity against APP/PS1 dE9 double transgenic mouse model assessed as increase in time spent in the target quadrant at 10 mg/kg, ip administered once daily for 30 consecutive days measured on day 5 by morris water maze test. Particulars: time 35.0 day. Format: functional, organism-based. The method in brief:
as §3

Test [12] relates to Mus musculus. As to the kind of experiment: Anti-alzheimer activity in hippocampus of APP/PS1 dE9 double transgenic mouse model assessed as reduction in glial cell aggregation at 1 to 10 mg/kg, ip administered once daily for 30 consecutive days by immunofluorescence staining. Format: functional, organism-based. Particulars: dose 1-10 mg/kg, time 30.0 day. The method in brief:
(§4)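 Brains from dosed female APP/PS1 mice (10 months) were fixed in 4% paraformaldehyde at 4 °C for 24–48 h, taken through a sucrose gradient and OCT, and cut into 15 μm sections. Sections were permeabilized with 0.3% Triton X-100, blocked in 10% BSA for 1 h, and incubated with primary antibody overnight at 4 °C (1:200). Secondary was 1:500 for 1 h at 25 °C, with DAPI counterstain and confocal imaging, in triplicate.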

The subject of test [13] is Mus musculus. As to the kind of experiment: Anti-alzheimer activity in hippocampus of APP/PS1 dE9 double transgenic mouse model assessed as reduction in amyloid beta plaque deposition at 1 to 10 mg/kg, ip administered once daily for 30 consecutive days by immunofluorescence staining. Format: functional, organism-based. Particulars: dose 1-10 mg/kg, time 30.0 day. The method in brief:
as §4

The subject of test [14] is Mus musculus. As to the kind of experiment: Anti-alzheimer activity in hippocampus of APP/PS1 dE9 double transgenic mouse model assessed as increase in the level of PSD95 at 10 mg/kg, ip administered once daily for 30 consecutive days by Western blot analysis. Type of test: functional, organism-based. Particulars: time 30.0 day. The method in brief:
(§5)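 Hippocampal homogenates from dosed APP/PS1 mice were extracted in RIPA and protein measured by BCA. Samples were run by SDS electrophoresis, transferred to 0.22 μm PVDF for 90 min, blocked with 5% BSA in TBST for 2 h at RT, and probed with primaries 1:1000 overnight at 4 °C. HRP secondary was applied for 2 h at RT.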

Test [15] has as its system Mus musculus. The experiment in a line: Anti-alzheimer activity in hippocampus of APP/PS1 dE9 double transgenic mouse model as reduction in neuronal apoptosis at 1 to 10 mg/kg, ip administered once daily for 30 consecutive days by immunofluorescence analysis. Format: functional, organism-based. Particulars: dose 1-10 mg/kg, time 30.0 day. Put shortly:
as §4

For test [16], the system named is Mus musculus. As to the kind of experiment: Anti-alzheimer activity in hippocampus of APP/PS1 dE9 double transgenic mouse model assessed as increase in […] at 1 to 10 mg/kg, ip administered once daily for 30 consecutive days […]. Particulars: dose 1-10 mg/kg, time 30.0 day. Type of test: functional, organism-based. Put shortly: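 Hippocampal tissue from dosed APP/PS1 mice was lysed in RIPA. SOD activity was read by WST-8/xanthine oxidase formazan kit assay and MDA by lipid peroxidation kit, with absorbance on a microplate reader.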

Test [17] has as its system Mus musculus. The experiment in a line: Anti-alzheimer activity in hippocampus of APP/PS1 dE9 double transgenic mouse model assessed as suppression in p-JNK level at 10 mg/kg, ip administered once daily for 30 consecutive days by Western blot analysis. Particulars: time 30.0 day. Type of test: functional, organism-based. Put shortly:
as §5

Test [18] concerns PC-12. As to the kind of experiment: Neuroprotective activity against Abeta1-42 induced rat PC12 cells assessed as increase in cell viability at 10 uM preincubated for 3 hrs followed by Abeta1-42 induction and measured after 24 hrs by MTT assay. Format: functional, cell-based. Particulars: time 27.0 hrs. The method in brief:
as §1

As for `C=C[C@@]1(C)Cc2occ(C)c2[C@@H]2OC(=O)C(=C)[C@@H]21` [ISOLINDERALACTONE], the outcome in the test on PC-12 [1], in the test on PC-12 [2], with PC-12 [6], in the test on Mus musculus [8], in the test with Mus musculus [9] and in the test with Mus musculus [10] was Active. Moreover, the result in the test on Mus musculus [11], in the test with Mus musculus [12], in the test with Mus musculus [13], in the test on Mus musculus [14], in the test on Mus musculus [15] and in the test on Mus musculus [16] was Active. For the same compound, the result in the test with Mus musculus [17] and in the test with PC-12 [18] was Active. In addition, the Activity is recorded as 97.6% in the test with PC-12 [3], 2% with PC-12 [4] and 0% in the test with PC-12 [5]. Further, the outcome in the test with PC-12 [7] was inactive.
